The subject of assay [1] is Human immunodeficiency virus 1. In words: Inhibitory activity against HIV-1 mutant strain 138K. Format: functional, organism-based. In a few lines: (§1)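 Mutant HIV-1 made by recombining mutant PR-RT sequence into a PR-RT-deleted HXB2 proviral clone. Serial compound concentrations plated, then virus (200 CCID50/well) and MT4 cells (30 000 cells/well; RPMI 1640, 10% FCS) added; 5 days at 37 °C, 5% CO2; viability read by MTT. EC50 = concentration giving 50% infection versus drug-free control; mock-infected cultures run in parallel for toxicity.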

The test system of assay [2] is Human immunodeficiency virus 1. The assay is described as follows: Inhibitory activity against HIV-1 double mutants strain 100I and 103N. Format: functional, organism-based. In a few lines:
as §1

For assay [3], the system named is Human immunodeficiency virus 1. In words: Inhibitory activity against HIV-1 double mutants strain 101E and 103N. It counts as functional, organism-based. The method in brief: as §1
In assay [4] the test system is Human immunodeficiency virus 1. The assay is described as follows: Inhibitory activity against HIV-1 double mutants strain 103N and 181C. Format: functional, organism-based. In a few lines: as §1
The test system of assay [5] is Human immunodeficiency virus 1. In words: Inhibitory activity against HIV-1 double mutants strain 227L and 106A. It counts as functional, organism-based. The method in brief: as §1
Assay [6] concerns Human immunodeficiency virus 1. The assay is described as follows: Inhibitory activity against HIV-1 mutant strain 100I. Format: functional, organism-based. In a few lines: as §1
The subject of assay [7] is Human immunodeficiency virus 1. In words: Inhibitory activity against HIV-1 mutant strain 101E. Format: functional, organism-based. The method in brief: as §1
In assay [8] the test system is Human immunodeficiency virus 1. The assay is described as follows: Inhibitory activity against HIV-1 mutant strain 103N. It counts as functional, organism-based. The method in brief:
as §1

The test system of assay [9] is Human immunodeficiency virus 1. The assay is described as follows: Inhibitory activity against HIV-1 mutant strain 106A. Format: functional, organism-based. The method in brief:
as §1

For assay [10], the system named is Human immunodeficiency virus 1. In words: Inhibitory activity against HIV-1 mutant strain 179E. It counts as functional, organism-based. The method in brief:
as §1

For assay [11], the system named is Human immunodeficiency virus 1. In words: Inhibitory activity against HIV-1 mutant strain 181C. It counts as functional, organism-based. In a few lines:
as §1

Assay [12] relates to Human immunodeficiency virus 1. In words: Inhibitory activity against HIV-1 mutant strain 188L. It counts as functional, organism-based. The method in brief: as §1
Assay [13] relates to Human immunodeficiency virus 1. In words: Inhibitory activity against HIV-1 mutant strain 190A. Format: functional, organism-based. The method in brief:
as §1

For assay [14], the system named is Human immunodeficiency virus 1. In words: Inhibitory activity against HIV-1 mutant strain 190S. Format: functional, organism-based. In a few lines: as §1
Assay [15] has as its system Human immunodeficiency virus 1. In words: Inhibitory activity against HIV-1 mutant strain 227C. It counts as functional, organism-based. In a few lines: as §1
For assay [16], the system named is Human immunodeficiency virus 1. The assay is described as follows: Inhibitory activity against wild type HIV-1 LAI cell line. The settings on record: Human immunodeficiency virus 1, LAI. Format: functional, organism-based. The method in brief:
(§2)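 MT4 human T-lymphoblastoid cells were grown in RPMI 1640 with 10% fetal calf serum and antibiotics at 37 °C and 5% CO2. A compound concentration series was combined with HIV-1 LAI at 200 CCID50/well and 30 000 cells/well. Mock-infected cultures with the same concentrations were run in parallel to measure cytotoxicity. After 5 days, cell viability was read by MTT colorimetry. EC50 is the concentration giving 50% infection versus the drug-free control.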

Assay [17] concerns Human immunodeficiency virus 1. In words: Selectivity index of cytotoxic activity (CC50) to inhibitory activity (IC50) relative to LAI cell line. Format: functional. The method in brief: as §2

pIC50: −log10 of the molar value.

For orientation: pIC50 means the IC50 on a negative log10 scale, so that one unit is a factor of ten. A lower pIC50 goes with a large IC50.

`CCOCn1c(Cc2ccccc2)c(C(C)C)c(=O)[nH]c1=O` [EMIVIRINE]: the negative-log IC50 (pIC50) in assay [1] was 7.15; in [2], 4.60; in assay [3], 5.10; in assay [4] it was 4.00; in assay [5], 4.00; in assay [6], 7.40. Moreover, the negative-log IC50 (pIC50) in assay [7] was 6.92; in assay [8] it was 6.10; in assay [9] it was 5.70; in [10], 7.52; in assay [11] it was 5.70; in assay [12] it was 4.40. Also, the negative logarithm of the IC50 (pIC50) is 5.80 in [13], 5.10 in assay [14], 4.10 in [15] and 8.10 in [16]. This compound showed a Selectivity index in [17] of 1260.

On to `CCc1c(C)[nH]c(=O)c(N(C)C)c1C(=O)c1cc(C)cc(C)c1`, for which the pIC50 in assay [1] was 8.30; in assay [2], 7.40; in assay [3] it was 8.00; in [4], 6.82; in assay [5], 6.41; in [6], 8.22. The negative logarithm of the IC50 (pIC50) was 8.10 in assay [7]; 8.00 in assay [8]; 8.22 in assay [9]; 8.70 in assay [10]; 7.22 in assay [11]; 6.82 in [12]. Besides, the pIC50 was 8.00 in assay [13], 8.40 in [14], 6.20 in [15] and 8.40 in [16]. The compound further had a Selectivity index in assay [17] of 2510.

With `CCc1c(C)nc(O)c(N(C)C)c1C(=O)c1cccc(/C(C)=C/C#N)c1`, the negative logarithm of the IC50 (pIC50) in [1] is 8.40; in assay [2], 7.40; in [3], 7.70; in assay [4], 6.70; in [5] it was 5.90; in [6], 8.00. Also, the pIC50 in assay [7] is 8.10; in assay [8] it was 8.52; in [9] it was 8.52; in assay [10], 8.70; in [11], 7.22; in assay [12] it was 6.41. For the same compound, the negative-log IC50 (pIC50) was 8.22 in assay [13], 8.00 in assay [14], 5.90 in assay [15] and 9.00 in [16]. The compound also had a Selectivity index in assay [17] of 63100.

As to `CCc1c(C)nc(O)c(N(C)C)c1Cc1cccc(/C=C/C#N)c1`, the negative logarithm of the IC50 (pIC50) is 8.52 in [1]; 7.52 in [2]; 7.70 in [3]; 7.52 in assay [4]; 5.50 in assay [5]; 8.00 in assay [6]. For the same compound, the pIC50 in assay [7] is 8.22; in assay [8] it was 8.70; in assay [9] it was 8.70; in [10] it was 9.00; in assay [11] it was 8.00; in assay [12], 6.82. Further, the negative logarithm of the IC50 (pIC50) in assay [13] is 8.10; in assay [14], 7.40; in assay [15], 6.41; in [16], 9.40. The compound further returned a Selectivity index in assay [17] of 25100.

The values are drawn from ChEMBL document CHEMBL1138799, “4-benzyl- and 4-benzoyl-3-dimethylaminopyridin-2(1H)-ones, a new family of potent anti-HIV agents: optimization and in vitro evaluation against clinically important HIV mutant strains” (J Med Chem, 2004).
